Source: ChEMBL document CHEMBL3102806, “1,2,4-Triazole/oxime hybrids as new strategy for nitric oxide donors: Synthesis, anti-inflammatory, ulceroginicity and antiproliferative activities” (Eur J Med Chem, 2014)

Assays:
Format in all cases: functional
SR = assay: Growth inhibition of human SR cells after 48 hrs by sulforhodamine B assay
Method in brief: (§1)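 NCI 60-cell-line panel, five-dose run at 10-fold dilutions from 10^-4 to 10^-8 M, 48 h continuous exposure. Viability by SRB protein stain. Percent growth is taken from time-zero, untreated-control and treated absorbances. GI50 is the concentration giving a 50% lower net protein increase than in control cells. TGI is taken at Ti = Tz, LC50 at a 50% loss of initial protein.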

SK-MEL-28 = assay: Growth inhibition of human SK-MEL-28 cells after 48 hrs by sulforhodamine B assay; conditions: SK-MEL-28, 48 h; method in brief: as §1
HCT-15 = assay: Growth inhibition of human HCT15 cells after 48 hrs by sulforhodamine B assay; conditions: HCT-15, 48 h
Method in brief: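 NCI full ~60 cell line panel. Five 10-fold concentrations from 10^-4 to 10^-8 M, 48 h continuous exposure, SRB protein read-out. Time-zero, control and treated absorbances give percentage growth. GI50 is the concentration where [(Ti−Tz)/(C−Tz)]×100 = 50; TGI is where Ti = Tz; LC50 is where [(Ti−Tz)/Tz]×100 = −50.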

[1] = read-out: LC50 (the source's name)

COc1ccc(-c2nnc(SCC(=O)Nc3ccc(/C(C)=N/O)cc3)n2-c2ccccc2)cc1OC
> 100 µM: GI50 (SR) | TGI (SR) | CC50 (SR; [1]) | GI50 (SK-MEL-28) | TGI (SK-MEL-28) | CC50 (SK-MEL-28; [1]) | GI50 (HCT-15) | TGI (HCT-15) | CC50 (HCT-15; [1])
